Assay results reported in ChEMBL document CHEMBL3098023, “Rationally designed hybrid molecules with appreciable COX-2 inhibitory and anti-nociceptive activities” (Bioorg Med Chem Lett, 2014).
The source made the active and inactive calls. No cut-off for these calls is given here.

Experiments:
[1] = target: T1, Prostaglandin G/H synthase 1 (Ovis aries, UniProt P05979); assay: Inhibition of ovine COX1 using arachidonic acid as substrate incubated for 10 mins prior to substrate addition measured after 2 mins by spectrophotometry
T1 sequence (P05979 whole entry): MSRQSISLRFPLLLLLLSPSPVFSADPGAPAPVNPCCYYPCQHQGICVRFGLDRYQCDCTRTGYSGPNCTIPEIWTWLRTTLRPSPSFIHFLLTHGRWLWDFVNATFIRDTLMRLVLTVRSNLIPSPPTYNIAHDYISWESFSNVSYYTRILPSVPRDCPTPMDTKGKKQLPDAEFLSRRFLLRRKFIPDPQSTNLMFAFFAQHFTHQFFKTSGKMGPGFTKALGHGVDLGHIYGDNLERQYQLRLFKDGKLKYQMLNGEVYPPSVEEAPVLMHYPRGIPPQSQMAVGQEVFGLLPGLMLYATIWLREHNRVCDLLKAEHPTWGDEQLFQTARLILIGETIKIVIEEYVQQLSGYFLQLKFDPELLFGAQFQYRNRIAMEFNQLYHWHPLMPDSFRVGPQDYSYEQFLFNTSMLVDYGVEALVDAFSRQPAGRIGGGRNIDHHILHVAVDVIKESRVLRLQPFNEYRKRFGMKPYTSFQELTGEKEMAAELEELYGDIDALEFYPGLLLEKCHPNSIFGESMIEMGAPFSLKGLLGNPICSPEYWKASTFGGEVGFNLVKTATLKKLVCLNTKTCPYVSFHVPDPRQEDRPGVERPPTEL
Method in brief: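 Ovine COX-1 with heme, preincubated 10 min at 37 °C with inhibitor at 10^-3 to 10^-6 M. Arachidonic acid reaction for 2 min, stopped with 1 M HCl, then stannous chloride. Prostaglandin quantified by competitive EIA with AChE tracer, Ellman's reagent read at 420 nm. Heat-inactivated enzyme for background. Run in duplicate; IC50 fitted from % inhibition against concentration.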

Mus musculus [2] = assay: Antinociceptive activity in Swiss albino mouse assessed as reduction in capsaicin-induced paw licking at 10 mg/kg, ip administered 30 mins prior to capsaicin-challenge; type: functional, organism-based; set-up: dose 10 mg/kg
Method in brief: (§1)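 Swiss albino mice (25–35 g) of either sex, acclimatized at least 1 h, each used once; groups of 6. Treatments given ip 30 min before intraplantar capsaicin (1.6 µg in 20 µL) into right hind paw; saline (0.5 mL) control, diclofenac 25 mg/kg reference, test doses 5 or 10 mg/kg. Time spent paw licking and twitching recorded over 10 min per animal.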

Mus musculus [3] = assay: Antinociceptive activity in Swiss albino mouse assessed as reduction in capsaicin-induced paw licking at 5 mg/kg, ip administered 30 mins prior to capsaicin-challenge; type: functional, organism-based; set-up: dose 5 mg/kg; method in brief: as §1
[4] = target: T2, Prostaglandin G/H synthase 2 (Homo sapiens) (UniProt P35354); assay: Inhibition of human recombinant COX2 using arachidonic acid as substrate at 10^-8 to 10^-5 M incubated for 10 mins prior to substrate addition measured after 2 mins by spectrophotometry
T2 sequence (whole entry): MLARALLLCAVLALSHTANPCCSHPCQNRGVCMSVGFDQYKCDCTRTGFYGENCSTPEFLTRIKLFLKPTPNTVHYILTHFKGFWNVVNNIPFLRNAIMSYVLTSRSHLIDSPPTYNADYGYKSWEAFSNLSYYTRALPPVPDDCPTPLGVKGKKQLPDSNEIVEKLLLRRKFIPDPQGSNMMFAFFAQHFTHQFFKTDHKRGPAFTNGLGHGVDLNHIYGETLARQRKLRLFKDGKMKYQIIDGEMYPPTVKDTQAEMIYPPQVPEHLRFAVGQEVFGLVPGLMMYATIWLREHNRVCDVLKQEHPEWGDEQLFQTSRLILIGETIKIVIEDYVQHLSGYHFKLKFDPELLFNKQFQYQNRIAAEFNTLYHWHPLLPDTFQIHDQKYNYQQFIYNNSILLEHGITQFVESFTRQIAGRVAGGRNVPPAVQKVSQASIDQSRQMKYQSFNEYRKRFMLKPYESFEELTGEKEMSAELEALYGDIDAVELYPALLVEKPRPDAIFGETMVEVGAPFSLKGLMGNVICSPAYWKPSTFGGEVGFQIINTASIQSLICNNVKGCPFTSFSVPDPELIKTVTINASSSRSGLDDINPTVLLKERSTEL
Method in brief: (§2)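 Human recombinant COX-2 or ovine COX-1 with heme in reaction buffer, preincubated with inhibitor 10 min at 37 °C. Arachidonic acid then added for 2 min, stopped with 1 M HCl, followed by stannous chloride. Prostaglandin measured by AChE-tracer EIA, 18 h at room temperature, Ellman's development, absorbance at 420 nm. Boiled enzyme as background. Duplicates; IC50 from % inhibition versus concentration plot.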

[5] = target: T3, Prostaglandin G/H synthase 1 (Ovis aries) (UniProt P05979); assay: Inhibition of ovine COX1 using arachidonic acid as substrate at 10^-8 to 10^-5 M incubated for 10 mins prior to substrate addition measured after 2 mins by spectrophotometry; method in brief: as §2
T3 sequence (whole entry): T1 sequence (P05979 whole entry)

Mus musculus [6] = assay: Antinociceptive activity in Swiss albino mouse assessed as reduction in capsaicin-induced paw licking at 25 mg/kg, ip administered 30 mins prior to capsaicin-challenge; type: functional, organism-based; set-up: dose 25 mg/kg; method in brief: as §1

IC50 [1] [µM]	inhibition [4]	inhibition [5]	SMILES	Activity (Mus musculus [2])	Activity (Mus musculus [3])	Activity (Mus musculus [6])
39.3	–	–	O=c1cc(-c2ccccc2)oc2cc(O)cc(O)c12 [CHRYSIN]	–	–	–
90	–	–	CC1=NN(c2cccc(Cl)c2)C(=O)/C1=C\c1cn(CCCCOc2cc(O)c3c(=O)cc(-c4ccccc4)oc3c2)c2ccccc12	Active	Active	–
–	inactive	inactive	O=C1Nc2ccccc2/C1=C/c1cn(CCCCOc2cc(O)c3c(=O)cc(-c4ccccc4)oc3c2)c2ccccc12	–	–	–
115	–	–	O=C1/C(=C\c2cn(CCCOc3cc(O)c4c(=O)cc(-c5ccccc5)oc4c3)c3ccccc23)c2ccccc2N1c1c(Cl)cccc1Cl	Active	Active	–
–	inactive	inactive	O=C1/C(=C\c2cn(CCCCOc3cc(O)c4c(=O)cc(-c5ccccc5)oc4c3)c3ccccc23)c2ccccc2N1c1c(Cl)cccc1Cl	–	–	–
102	–	–	O=C1Nc2ccccc2/C1=C/c1cn(CCCOc2cc(O)c3c(=O)cc(-c4ccccc4)oc3c2)c2ccccc12	inactive	inactive	–
–	–	–	O=C(O)Cc1ccccc1Nc1c(Cl)cccc1Cl	–	–	Active
118	–	–	CC1=NN(c2cccc(Cl)c2)C(=O)/C1=C\c1cn(CCCOc2cc(O)c3c(=O)cc(-c4ccccc4)oc3c2)c2ccccc12	Active	inactive	–
